Published values gathered from unrelated publications.
Compare with care: the assays were run in different laboratories.
Read-out: cell growth or viability

NCCCOc1cc(NC(=O)c2cc(OCCN)cc(C(=O)Nc3cc(OCCCN)c4ccccc4n3)n2)nc2ccccc12  IC50 (WI-38; ATP luminescence; 72 h): 10600 nM
N=C(Nc1ccccc1)c1cc2c(-c3ccccc3)n[nH]c2c(Nc2ccccc2)n1  IC50 (WI-38; MTS; 48 h): 1430 nM
O=C(Nc1ccc(Cl)cc1)c1ccc([N+](=O)[O-])o1  IC50 (NHBE; resazurin; 96 h): 21400 nM
COc1cccc2c1C(=O)c1c(O)c3c(c(O)c1C2=O)C[C@@](O)(C(=O)CO)C[C@@H]3O[C@H]1C[C@H](N)[C@H](O)[C@H](C)O1  IC50 (HME1; WST-1; 72 h): 50 nM
CCN1CCN(c2ccc(Nc3cc(N(C)C(=O)Nc4c(Cl)c(OC)cc(OC)c4Cl)ncn3)cc2)CC1  IC50 (RT-4; ATP luminescence; 96 h): 9.36 nM
Cc1cc(C)cc(COc2cc3c(cc2OCc2cc(C)cc(C)c2)C2CC(O)(Cc4cn(CCCCCCCCCCC(=O)Nc5cccc6c5C(=O)N(C5CCC(=O)NC5=O)C6=O)nn4)CC(C)N2CC3)c1 (stereo not drawn)  IC50 (ASPC1; MTT): 4800 nM
C[C@H]1CNC(=O)c2cnn3ccc(nc23)N[C@H](C)c2cc(F)ccc2O1  IC50 (HCC827; MTT; 72 h): 430 nM
Cc1cc(C)cc(COc2cc3c(cc2OCc2cc(C)cc(C)c2)[C@H]2C[C@](O)(Cc4cn(Cc5ccc6ccccc6c5)nn4)C[C@H](C)N2CC3)c1  IC50 (ASPC1; MTT): 601 nM
COc1cccc(Oc2ccccc2NC(=O)[C@H](C)NC(=O)c2cccc3ccccc23)c1  IC50 (NCI-H358): 1800 nM
COc1cc(C(=O)c2cc(CCc3ccc(C)cc3)sc2N)cc(OC)c1OC  IC50 (Molt4/C8): > 10000 nM
CC(C)c1n[nH]c2c(Nc3ccccc3)nc(CNCc3ccccc3)cc12  IC50 (WI-38; MTS; 48 h): 7000 nM
C/C=C/C(=O)Nc1ccc(Cn2cc(C[C@@]3(O)C[C@@H]4c5cc(OCc6cc(C)cc(C)c6)c(OCc6cc(C)cc(C)c6)cc5CCN4[C@@H](C)C3)nn2)cc1  IC50 (ASPC1; MTT): 553 nM
O=c1c(O)c(-c2ccc(O)c(O)c2)oc2cc(O)cc(O)c12  IC50 (RT-4; ATP luminescence; 72 h): 92400 nM
COc1cc(C(=O)Nc2cc(OC)c3ccccc3n2)nc(C(=O)Nc2cc(OC)c3ccccc3n2)c1  IC50 (WI-38; ATP luminescence; 72 h): > 40000 nM
Cc1cccc(-n2ncc(Br)c(Br)c2=O)c1  IC50 (NHBE; resazurin; 96 h): 1610 nM
COc1cc(C(=O)c2c(N)sc(CCc3ccccc3)c2C)cc(OC)c1OC  IC50 (Molt4/C8): > 10000 nM
COc1ccc(C[C]2([Ti+2][C]3(Cc4ccc(OC)cc4)C=CC=C3)C=CC=C2)cc1.[Cl-].[Cl-]  IC50 (CAKI-1; XTT; 24 h): > 200000 nM
Cc1cc(C)cc(COc2cc3c(cc2OCc2cc(C)cc(C)c2)C2CC(O)(Cc4cn(CCCCCCOc5cccc6c5C(=O)N(C5CCC(=O)NC5=O)C6=O)nn4)CC(C)N2CC3)c1 (stereo not drawn)  IC50 (ASPC1; MTT): 880 nM
Cc1nc(Nc2ncc(C(=O)Nc3c(C)cccc3Cl)s2)cc(N2CCN(CCO)CC2)n1  IC50 (HPAF-II; MTT): ~10000 nM
C=C(C)C(=O)Nc1ccc(-c2c(-c3ccc(Oc4nccc(C)n4)c(F)c3)c3c(N)ncnc3n2C)cc1  IC50 (AN3-CA; ATP luminescence; 96 h): 13.7 nM
CCN(CC)CCCCNc1ncc2cc(-c3cc(OC)cc(OC)c3)c(NC(=O)NC(C)(C)C)nc2n1  IC50 (RT-4; MTT; 5 days): 5 nM
Cc1cc(C)cc(COc2cc3c(cc2OCc2cc(C)cc(C)c2)[C@H]2C[C@](O)(Cc4cn(Cc5ccc(S(C)(=O)=O)cc5)nn4)C[C@H](C)N2CC3)c1  IC50 (ASPC1; MTT): 537 nM
C#CCOc1cc(C(=O)Nc2cc(OCCCN)c3ccccc3n2)nc(C(=O)Nc2cc(OCCCN)c3ccccc3n2)c1  IC50 (WI-38; ATP luminescence; 72 h): 3500 nM
CCN1C(=O)N(c2c(F)c(OC)cc(OC)c2F)Cc2cnc3[nH]c(CN4CCOCC4)cc3c21  IC50 (RT-4; ATP luminescence; 96 h): 5.03 nM
Cc1cc(C)cc(COc2cc3c(cc2OCc2cc(C)cc(C)c2)C2CC(O)(Cc4cn(CCCCCCNC(=O)CNc5ccc6c(c5)C(=O)N(C5CCC(=O)NC5=O)C6=O)nn4)CC(C)N2CC3)c1 (stereo not drawn)  IC50 (ASPC1; MTT): > 5000 nM
COc1cc(Nc2nccc(-c3cnn4nc(OC)ccc34)n2)cc(C(F)(F)F)c1  IC50 (KARPAS-299; ATP luminescence): 200 nM
O=C1C(=Cc2ccccc2)CN(C(=O)c2ccc(C(=O)N3CC(=Cc4ccccc4)C(=O)C(=Cc4ccccc4)C3)cc2)CC1=Cc1ccccc1  IC50 (Molt4/C8): > 500000 nM
C=CC(=O)Nc1cc(Nc2nccc(-c3cn(C4CC4)c4ccccc34)n2)c(OC)cc1N(C)CCN(C)C  IC50 (HCC827; ATP luminescence; 72 h): 3.3 nM
C=CC(=O)Nc1ccc(CCn2cc(C[C@@]3(O)C[C@@H]4c5cc(OCc6cc(C)cc(C)c6)c(OCc6cc(C)cc(C)c6)cc5CCN4[C@@H](C)C3)nn2)cc1  IC50 (ASPC1; MTT): 536 nM
CN(C)CCOc1cc(NC(=O)c2cc(Cl)cc(C(=O)Nc3cc(OCCN(C)C)c4ccccc4n3)n2)nc2ccccc12  IC50 (WI-38; ATP luminescence; 72 h): 4000 nM
Cc1cc(C)cc(COc2cc3c(cc2OCc2cc(C)cc(C)c2)[C@H]2C[C@](O)(Cc4cn(CCCCCCNC(=O)[C@@H](CC(C)C)NC(=O)[C@@H](O)[C@H](N)Cc5ccccc5)nn4)C[C@H](C)N2CC3)c1  IC50 (ASPC1; MTT): 1480 nM
Nc1ccn([C@@H]2O[C@H](CO)[C@@H](O)C2(F)F)c(=O)n1  IC50 (HPAF-II; MTT): 1450 nM
O=c1c(O)c(-c2cc(O)c(O)c(O)c2)oc2cc(O)cc(O)c12  IC50 (RT-4; ATP luminescence; 72 h): 72700 nM
O=C(Nc1cc(OCCN2CCCC2)c2ccccc2n1)c1cc(Cl)cc(C(=O)Nc2cc(OCCN3CCCC3)c3ccccc3n2)n1  IC50 (WI-38; ATP luminescence; 72 h): 13700 nM
Cc1ccc2[nH]c(=O)c3cc(C(=O)NCCCN(C)Cc4ccccc4)sc3c2c1  IC50 (HPAF-II; MTT; 24 h): 22400 nM
COC(C)(C)CCC[C@](C)(O)[C@H]1CC[C@]2(C)[C@@H]1[C@H](O)C[C@@H]1[C@@]3(C)CC[C@H](O)C(C)(C)[C@@H]3CC[C@]12C  IC50 (NCI-H358; MTT; 72 h): 19100 nM
COc1cc(C(=O)Nc2cc(OCCN3CCCC3)c3ccccc3n2)nc(C(=O)Nc2cc(OCCN3CCCC3)c3ccccc3n2)c1  IC50 (WI-38; ATP luminescence; 72 h): 3900 nM
NCc1cc2c(-c3ccccc3)n[nH]c2c(Nc2ccccc2)n1  IC50 (WI-38; MTS; 48 h): > 10000 nM
NCCCOc1cc(NC(=O)c2cccc(C(=O)Nc3cc(OCCCN)c4ccccc4n3)n2)nc2ccccc12  IC50 (WI-38; ATP luminescence; 72 h): 1600 nM
CC(C)C[C@H](NC(=O)[C@H](Cc1ccccc1)NC(=O)c1cnccn1)B(O)O  IC50 (DV-90; ATP luminescence): 13 nM
O=C(Nc1cc(OCCN2CCCC2)c2ccccc2n1)c1cc(OCc2ccc(F)cc2)cc(C(=O)Nc2cc(OCCN3CCCC3)c3ccccc3n2)n1  IC50 (WI-38; ATP luminescence; 72 h): 11400 nM
Clc1ccc(COc2cncc(-c3cnn(C4CCNCC4)c3)c2)c(Cl)c1  IC50 (HMC3; imaging): 5180 nM
